Values after ≈ are worked out from the molar mass of the structure shown.
Legend:
Assay type in all cases: functional
FM3A = assay: Inhibitory effect on proliferation of Murine mammary Carcinoma (FM3A); details: Mus musculus, read-out: ID50 (the source's name)
HeLa [1] = assay: Minimum cytotoxic concentration against vaccinia virus in aneuploid (Hela) human cells
Method in brief: (§1)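 Uninfected confluent monolayers (rabbit kidney, HeLa, Vero or E6SM) were incubated with compound for the same time as the antiviral assay. The value is the lowest concentration (µg/mL) that causes a microscopically detectable change in normal cell morphology.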

HeLa [2] = assay: Minimum inhibitory concentration against vaccinia virus in aneuploid (Hela) human cells
Homo sapiens [3] = species on record: Homo sapiens; assay: Minimum cytotoxic concentration in diploid (E6SM) human cell culture; method in brief: as §1
Homo sapiens [4] = species on record: Homo sapiens; assay: Minimum inhibitory concentration against vaccinia virus in diploid (E6SM) human cell culture
Homo sapiens [5] = species on record: Homo sapiens; assay: Inhibitory effect on proliferation of Human B-Lymphoblast (Raji); details: read-out: ID50 (the source's name)
L1210 = assay: Inhibitory effect on Proliferation of Murine Leukemia (L1210); details: Mus musculus, read-out: ID50 (the source's name)
Oryctolagus cuniculus [6] = species on record: Oryctolagus cuniculus; assay: Minimum cytotoxic concentration against herpes simplex virus in primary rabbit kidney cell cultures; method in brief: as §1
Oryctolagus cuniculus [7] = species on record: Oryctolagus cuniculus; assay: Antiviral activity in primary rabbit kidney cell cultures against Herpes Simplex virus type 1 (Fstrain)
Oryctolagus cuniculus [8] = species on record: Oryctolagus cuniculus; assay: Antiviral activity in primary rabbit kidney cell cultures against Herpes Simplex virus type 1 (KOS strain)
Oryctolagus cuniculus [9] = species on record: Oryctolagus cuniculus; assay: Antiviral activity in primary rabbit kidney cell cultures against Herpes Simplex virus type 1 (McIntyre strain)
Oryctolagus cuniculus [10] = species on record: Oryctolagus cuniculus; assay: Antiviral activity in primary rabbit kidney cell cultures against Herpes Simplex virus type 1 (TK-strain B2006)
Oryctolagus cuniculus [11] = species on record: Oryctolagus cuniculus; assay: Antiviral activity in primary rabbit kidney cell cultures against Herpes Simplex virus type 1 (TK-strain VMW I837)
Oryctolagus cuniculus [12] = species on record: Oryctolagus cuniculus; assay: Antiviral activity in primary rabbit kidney cell cultures against Herpes simplex virus type 2 Strain 196
Oryctolagus cuniculus [13] = species on record: Oryctolagus cuniculus; assay: Antiviral activity in primary rabbit kidney cell cultures against Herpes simplex virus type 2 Strain G
Oryctolagus cuniculus [14] = species on record: Oryctolagus cuniculus; assay: Antiviral activity in primary rabbit kidney cell cultures against Herpes simplex virus type 2 Strain Lyons
Oryctolagus cuniculus [15] = species on record: Oryctolagus cuniculus; assay: Antiviral activity in primary rabbit kidney cell cultures against vesicular stomatitis virus
[16] = Inhibitory effect on proliferation of Human T-Lymphoblast (Molt/4F) cells; details: read-out: ID50 (the source's name)
Vero [17] = assay: Minimum inhibitory concentration against vaccinia virus in vero cells of African green monkey kidney; details: Chlorocebus sabaeus
Vero [18] = assay: Minimum cytotoxic concentration in vero cells of African green monkey kidney; details: Chlorocebus sabaeus; method in brief: as §1
Oryctolagus cuniculus [19] = species on record: Oryctolagus cuniculus; assay: Antiviral activity in primary rabbit kidney cell cultures against vaccinia virus

SMILES | IC50 (FM3A) | MCC (HeLa [1]) | MIC (HeLa [2]) | MCC (Homo sapiens [3]) | MIC (Homo sapiens [4]) | IC50 (Homo sapiens [5]) | IC50 (L1210) | MCC (Oryctolagus cuniculus [6]) | MIC (Oryctolagus cuniculus [7]) | MIC (Oryctolagus cuniculus [8]) | MIC (Oryctolagus cuniculus [9]) | MIC (Oryctolagus cuniculus [10]) | MIC (Oryctolagus cuniculus [11]) | MIC (Oryctolagus cuniculus [12]) | MIC (Oryctolagus cuniculus [13]) | MIC (Oryctolagus cuniculus [14]) | MIC (Oryctolagus cuniculus [15]) | IC50 [16] | MIC (Vero [17]) | MCC (Vero [18]) | further results
Nc1ncnc2c1ncn2C1O[C@H](CO)C(OP(=O)([O-])OC[C@H]2OC(n3cnc4c(N)ncnc43)[C@@H](O)[C@@H]2O)[C@@H]1O.[Na+] (stereo partly drawn) | 22.4 µg/mL | ≥ 200 µg/mL | 20 µg/mL | > 400 µg/mL | 2 µg/mL | 30 µg/mL | 22.2 µg/mL | > 200 µg/mL | 10 µg/mL | 20 µg/mL | 10 µg/mL | 20 µg/mL | 20 µg/mL | 7 µg/mL | 7 µg/mL | 2 µg/mL | > 100 µg/mL | 13.6 µg/mL | 20 µg/mL | > 400 µg/mL | MIC (Oryctolagus cuniculus [19]): 0.2 µg/mL
Nc1ncnc2c1ncn2[C@@H]1O[C@H](COP(=O)(O)O)[C@@H](O)[C@@H]1O [VIDARABINE PHOSPHATE] | 23.9 µg/mL | ≥ 400 µg/mL | 20 µg/mL | ≥ 400 µg/mL | 7 µg/mL | 32.6 µg/mL | 24.2 µg/mL | > 100 µg/mL | 7 µg/mL | 20 µg/mL | 10 µg/mL | 20 µg/mL | 20 µg/mL | 20 µg/mL | 7 µg/mL | 2 µg/mL | > 400 µg/mL | 18.5 µg/mL | 20 µg/mL | ≥ 200 µg/mL | MIC (Oryctolagus cuniculus [19]): 0.2 µg/mL
Nc1ncnc2c1ncn2[C@@H]1O[C@H](CO)[C@@H](O)[C@@H]1O [VIDARABINE] | 21.1 µg/mL (≈ 79 µM) | > 200 µg/mL | 20 µg/mL (≈ 74.8 µM) | > 400 µg/mL | 7 µg/mL (≈ 26.2 µM) | 25.9 µg/mL (≈ 96.9 µM) | 21 µg/mL (≈ 78.6 µM) | > 100 µg/mL | 7 µg/mL (≈ 26.2 µM) | 20 µg/mL (≈ 74.8 µM) | 10 µg/mL (≈ 37.4 µM) | 20 µg/mL (≈ 74.8 µM) | 20 µg/mL (≈ 74.8 µM) | 20 µg/mL (≈ 74.8 µM) | 7 µg/mL (≈ 26.2 µM) | 7 µg/mL (≈ 26.2 µM) | 20 µg/mL (≈ 74.8 µM) | 16.7 µg/mL (≈ 62.5 µM) | 70 µg/mL (≈ 262 µM) | ≥ 400 µg/mL | MIC (Oryctolagus cuniculus [19]): 2 µg/mL (≈ 7.48 µM)

Source: ChEMBL document CHEMBL1124280, “Synthesis and biological evaluation of isomeric dinucleoside monophosphates and monomethylphosphonates of 9-beta-D-arabinofuranosyladenine and related analogues” (1988)
